Test results as given in ChEMBL document CHEMBL1132217, “Syntheses of biotinylated alpha-galactosylceramides and their effects on the immune system and CD1 molecules” (1999).

What was measured:
Type in all cases: functional
[1] = organism: Mus musculus; test: [3H]TdR uptake measured by spleen cell proliferation assay by adding compound dose of 100 ng/mL
Outline: (§1)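 Spleens from female C57BL/6 mice dissociated in RPMI 1640, red cells lysed with Tris NH4Cl, washed three times in PBS. Cells (2.5 × 10^5/well, 10% FCS RPMI 1640) cultured with sample or DMSO vehicle (0.001–0.1%) for 18 h at 37 °C, 5% CO2; [3H]TdR 0.5 μCi/well added, uptake counted by liquid scintillation 8 h later. Mean ± S.D.; p < 0.05 vs vehicle.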

[2] = organism: Mus musculus; test: [3H]-TdR uptake measured by spleen cell proliferation assay by adding compound dose of 1 ng/mL; outline: as §1
[3] = organism: Mus musculus; test: [3H]TdR uptake measured by spleen cell proliferation assay by adding compound dose of 10 ng/mL; outline: as §1

SMILES	Incorporation [1]	Incorporation [2]	Incorporation [3]
CCCCCCCCCCCCCCC[C@@H](O)[C@H](CO[C@H]1O[C@@H](CO)[C@H](O)[C@H](O)[C@@H]1O)NC(=O)CCCCCCCCCCNC(=O)CCCCCNC(=O)CCCC[C@@H]1SC[C@@H]2NC(=O)N[C@@H]21	14588 c.p.m.	4628 c.p.m.	8665 c.p.m.
CCCCCCCCCCCCCCCC[C@H](CO[C@H]1O[C@@H](CO)[C@H](O)[C@H](O)[C@@H]1O)NC(=O)CCCCCCCCCCNC(=O)CCCCCNC(=O)CCCC[C@@H]1SC[C@@H]2NC(=O)N[C@@H]21	9427 c.p.m.	4803 c.p.m.	5330 c.p.m.
CCCCCCCCCCCCCC[C@@H](O)[C@@H](O)[C@H](CO[C@H]1O[C@@H](CO)[C@H](O)[C@H](O)[C@@H]1O)NC(=O)CCCCCCCCCCNC(=O)CCCCCNC(=O)CCCC[C@@H]1SC[C@@H]2NC(=O)N[C@@H]21 (stereo in doubt; form 1)	5463 c.p.m.	4811 c.p.m.	4833 c.p.m.
CCCCCCCCCCCCCCCCCCCCCCCCCC(=O)N[C@@H](CO[C@H]1O[C@H](CO)[C@H](O)[C@H](O)[C@H]1O)[C@H](O)[C@H](O)CCCCCCCCCCCCCC [RGI-7000]	17636 c.p.m.	13499 c.p.m.	17438 c.p.m.
